In ChEMBL document CHEMBL1135416, “Nonpeptide bradykinin B2 receptor antagonists: conversion of rodent-selective bradyzide analogues into potent, orally-active human bradykinin B2 receptor antagonists” (J Med Chem, 2002):
pIC50, pKi: −log10 of the molar value. Values after ≈ are worked out from the molar mass of the structure shown.

Assays:
B2 bradykinin receptor [1] = molecular target: T1, B2 bradykinin receptor (Homo sapiens, UniProt P30411); assay: Displacement of [3H]BK (1 nM) from human Bradykinin receptor B2 expressed in Cos-7 cells; assay type: cell-based
T1 sequence (P30411 whole entry): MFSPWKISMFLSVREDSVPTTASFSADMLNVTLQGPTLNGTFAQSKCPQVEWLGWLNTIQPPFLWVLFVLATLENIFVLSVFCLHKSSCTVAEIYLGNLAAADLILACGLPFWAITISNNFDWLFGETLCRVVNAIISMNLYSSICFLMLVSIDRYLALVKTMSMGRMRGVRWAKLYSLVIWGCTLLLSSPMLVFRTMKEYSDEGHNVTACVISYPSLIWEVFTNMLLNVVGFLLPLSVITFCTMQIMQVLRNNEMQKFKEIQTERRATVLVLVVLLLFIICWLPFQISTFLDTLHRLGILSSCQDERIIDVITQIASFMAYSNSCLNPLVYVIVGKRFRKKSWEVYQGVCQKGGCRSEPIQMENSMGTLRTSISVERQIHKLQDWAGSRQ
In short: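 [3H]BK was 1 nM and nonspecific binding was set with 10 µM BK. Incubation was 60 min at 4 °C, then GF/B filtration, a cold 50 mM Tris pH 7.4 wash and counting. Ki was derived from IC50 (Cheng–Prusoff). Data are mean ± SEM of ≥3 triplicate experiments.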

B2 bradykinin receptor [2] = molecular target: T2, B2 bradykinin receptor (Rattus norvegicus, UniProt P25023); assay: Inhibition of specific binding of [3H]-BK (1 nM) to rat Bradykinin receptor B2 by 50% in NG108-15 cell membranes; parameters: species or system Membrane
T2 sequence (P25023 whole entry): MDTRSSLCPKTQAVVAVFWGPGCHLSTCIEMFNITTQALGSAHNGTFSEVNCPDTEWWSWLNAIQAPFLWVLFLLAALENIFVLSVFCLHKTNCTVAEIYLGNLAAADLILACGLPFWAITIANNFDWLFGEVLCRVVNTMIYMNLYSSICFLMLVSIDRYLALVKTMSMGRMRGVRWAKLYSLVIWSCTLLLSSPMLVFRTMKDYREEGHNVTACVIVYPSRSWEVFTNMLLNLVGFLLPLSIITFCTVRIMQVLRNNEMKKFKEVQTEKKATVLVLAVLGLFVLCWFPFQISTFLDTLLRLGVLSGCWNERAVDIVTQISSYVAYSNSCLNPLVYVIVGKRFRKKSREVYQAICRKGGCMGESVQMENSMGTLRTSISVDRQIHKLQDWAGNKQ
In short: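 NG108-15 cell membranes (rodent B2) were diluted to about 0.3 mg/mL protein in 25 mM potassium phosphate pH 6.5 with 1 mM EGTA, 0.1 mM bacitracin, chymostatin and BSA. [3H]BK was 1 nM and nonspecific binding was set with 10 µM BK. Incubation was 60 min at 4 °C, followed by PEI-soaked GF/B filtration, a cold phosphate pH 6.5 wash and scintillation counting. Ki was derived from IC50 (Cheng–Prusoff). Data are mean ± SEM of ≥3 experiments in triplicate.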

Rattus norvegicus [3] = species: Rattus norvegicus; assay: Reversal of FCAT-induced mechanical […] in rats; assay type: functional
In short: (§1)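 Female Sprague-Dawley rats (100-120 g) under light enflurane received 100 µL FCA into one knee. Three to six days later, each hind paw was placed on a pressure transducer with the uninjected leg bearing 100 g, and the load tolerated by the injected leg was read half-hourly. Compounds were given after three control readings. The response was expressed as % maximal reversal (100% = equal load on both legs).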

B2 bradykinin receptor [4] = molecular target: T1, B2 bradykinin receptor; assay: Antagonism of the [Ca2+] efflux actions of the human Bradykinin receptor B2 (WI38 fibroblasts); assay type: functional
B2 bradykinin receptor [5] = molecular target: T2, B2 bradykinin receptor; assay: Inhibition of increase in [Ca2+] efflux from NG108-15 cells caused by activation of rat Bradykinin receptor B2; assay type: functional, cell-based
Rattus norvegicus [6] = species: Rattus norvegicus; assay: Reversal of turpentine-induced mechanical […] in rats; assay type: functional
In short: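 Rats received an intraplantar injection of 50 µL turpentine/paraffin (1:1) into the left hind paw. Three days later, compound or vehicle was given orally or iv, and the paw withdrawal threshold (mean of two readings) was taken 1 h later. ED50 was the dose giving 50% of maximum reversal. Efficacy was the maximum reversal as % of the pre-turpentine threshold.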

B2 bradykinin receptor [7] = molecular target: T2, B2 bradykinin receptor; assay: Inhibition of Bradykinin receptor B2-mediated contractions of rat uterus smooth muscle; assay type: functional, tissue-based
[8] = Solubility at pH 7.4; assay type: physicochemical; conditions: buffer
B2 bradykinin receptor [9] = molecular target: T1, B2 bradykinin receptor; assay: Antagonism of the [Ca2+] efflux actions of the human Bradykinin receptor B2 (SK-N-SH neuroblastoma); assay type: functional
B2 bradykinin receptor [10] = molecular target: T1, B2 bradykinin receptor; assay: Antagonism of the [Ca2+] efflux actions of human Bradykinin receptor B2 (SK-N-SH neuroblastoma); assay type: functional
B2 bradykinin receptor [11] = molecular target: T1, B2 bradykinin receptor; assay: Antagonism of the [Ca2+] efflux actions of human Bradykinin receptor B2 (WI38 fibroblasts); assay type: functional
Rattus norvegicus [12] = species: Rattus norvegicus; assay: Duration of action (excess) in FCAT-induced mechanical […] in rats; assay type: functional
Rattus norvegicus [13] = species: Rattus norvegicus; assay: Oral efficacy against FCAT-induced mechanical […] in rats; assay type: functional; in short: as §1

pKi (B2 bradykinin receptor [1]) | pKi (B2 bradykinin receptor [2]) | Structure (SMILES) | other results
8.33 | 7.84 | CN(C)CCN(C)CCNC(=O)[C@@H]1CCCN1S(=O)(=O)c1ccc(NNC(=S)NC2c3ccccc3CCc3ccccc32)c([N+](=O)[O-])c1 | –
6.19 | – | CN(C)CCCN(C)CCNC(=O)[C@@H]1CCCN1S(=O)(=O)c1ccc(N/N=C(\S)NC2c3ccccc3-c3ccccc32)c([N+](=O)[O-])c1 | –
6.60 | – | CN(C)CCCN(C)CCNC(=O)c1cccn1S(=O)(=O)c1ccc(NNC(=O)NC2c3ccccc3CCc3ccccc32)c(Cl)c1 | –
8.55 | 6.75 | CN(C)CCCN(C)CCNC(=O)c1cccn1S(=O)(=O)c1ccc(NNC(=O)NC2c3ccccc3CCc3ccccc32)c([N+](=O)[O-])c1 | ED50 (Rattus norvegicus [3]): 0.027 µmol/kg; pIC50 (B2 bradykinin receptor [4]): 7.26; pIC50 (B2 bradykinin receptor [5]): 6.85; ED50 (Rattus norvegicus [6]): 0.32 µmol/kg; pIC50 (B2 bradykinin receptor [7]): 8.72; solubility [8]: 400 µg/mL (≈ 569 µM); pIC50 (B2 bradykinin receptor [9]): 7.92
9.10 | 7.97 | CN(C)CCCN(C)CCNC(=O)[C@@H]1CCCN1S(=O)(=O)c1ccc(NNC(=O)NC2c3ccccc3CCc3ccccc32)c([N+](=O)[O-])c1 | pIC50 (B2 bradykinin receptor [10]): 7.04; ED50 (Rattus norvegicus [3]): 0.043 µmol/kg; pIC50 (B2 bradykinin receptor [11]): 7.77; pIC50 (B2 bradykinin receptor [5]): 6.98; ED50 (Rattus norvegicus [6]): 0.11 µmol/kg; pIC50 (B2 bradykinin receptor [7]): 8.62
5.84 | – | CN(C)CCN(C)CCNC(=O)[C@H]1CCCN1S(=O)(=O)c1ccc(NNC(=S)NC(c2ccccc2)c2ccccc2)c([N+](=O)[O-])c1 | –

More lines, now with the values behind:

Structure (SMILES) | pKi (B2 bradykinin receptor [1]) | pKi (B2 bradykinin receptor [2]) | other results
CN(C)CCCN(C)CCNC(=O)[C@@H]1CCCN1S(=O)(=O)c1ccc(N/N=C(\S)NC(c2ccccc2)c2ccccc2)c([N+](=O)[O-])c1 | 6.92 | 10.64 | –
CN(C)CCCN(C)CCCNC(=O)[C@@H]1CCCN1S(=O)(=O)c1ccc(N/N=C(\S)NC(c2ccccc2)c2ccccc2)c([N+](=O)[O-])c1 | 7.02 | 9.51 | –
CN(C)CCN(C)CCNC(=O)[C@@H]1CCCN1S(=O)(=O)c1ccc(NNC(=O)NC(c2ccccc2)c2ccccc2)c(Cl)c1 | – | 8.14 | –
CN(C)CCN(C)CCNC(=O)[C@@H]1CCCN1S(=O)(=O)c1ccc(N/N=C(\S)NC(c2ccccc2Cl)c2ccccc2Cl)c([N+](=O)[O-])c1 | 7.47 | 8.26 | –
CN(C)CCN(C)CCNC(=O)c1cccn1S(=O)(=O)c1ccc(N/N=C(\S)NC2c3ccccc3CCc3ccccc32)c([N+](=O)[O-])c1 | 8.83 | 7.19 | –
CN(C)CCN(C)CCNC(=O)c1cccn1S(=O)(=O)c1ccc(NNC(=S)NC(c2ccccc2)c2ccccc2)c([N+](=O)[O-])c1 | 6.63 | – | –
CN(C)CCN(C)CCNC(=O)[C@@H]1CCCN1S(=O)(=O)c1ccc(NNC(=S)NC(c2ccccc2)c2ccccc2)c([N+](=O)[O-])c1 | 6.11 | – | Time (Rattus norvegicus [12]): 4 h; ED50 (Rattus norvegicus [13]): 0.84 µmol/kg
